# Published values pooled from the literature.
# Compare with care: the assays were run in different laboratories.
# SLC22A11: Solute carrier family 22 member 11 (SLC22A11, Homo sapiens, UniProt Q9NSA0)
# ERBB2: Receptor tyrosine-protein kinase erbB-2 (ERBB2, Homo sapiens, UniProt P04626)
# CYP2C19: Cytochrome P450 2C19 (CYP2C19, Homo sapiens, UniProt P33261)
# 60 kDa heat shock protein, mitochondrial: 60 kDa heat shock protein, mitochondrial (Homo sapiens, UniProt P10809)
Compound,target,test,test system,setting,measurement,result
O=C1CCc2ccccc2O1,"Carbonic anhydrase 2 (CA2, Homo sapiens, UniProt P00918)","enzyme activity, inhibitor, stopped-flow",,,Ki,48.5 µM
Nc1ncnc2c1ncn2[C@@H]1O[C@H](CO)[C@@H](O)[C@H]1O,SLC22A11,"transporter uptake, inhibitor, radiometric",,oocytes,IC50,> 2000 µM
O=C(O)Cc1csc(NC(=O)c2cc3ccccc3[nH]2)n1,ERBB2,"enzyme activity, inhibitor",,,IC50,0.618 µM
O=C1c2cccc3c2[C@H](CCC3)CN1[C@@H]1CN2CCC1CC2,"5-hydroxytryptamine receptor 3A (HTR3A, Homo sapiens, UniProt P46098)","ligand displacement, radioligand",,,Ki,0.000246 µM
Cn1nc2c(=O)n(C3CC3)cnc2c1[C@](O)(c1cnc(C(F)(F)F)c(Cl)c1)C(F)(F)F,CYP2C19,"enzyme activity, inhibitor","human, liver microsomes",pH 7.4,IC50,> 20 µM
COc1ccc2[nH]c(C(=O)Nc3nc(CC(=O)O)cs3)cc2c1,ERBB2,"enzyme activity, inhibitor",,,IC50,1.77 µM
Cn1nc2c(=O)n(C3CC3)ncc2c1[C@](O)(c1cnc(C(F)(F)F)c(Cl)c1)C(F)(F)F,CYP2C19,"enzyme activity, inhibitor","human, liver microsomes",pH 7.4,IC50,> 20 µM
Cn1c(=O)c2c(ncn2C)n(C)c1=O,SLC22A11,"transporter uptake, inhibitor, radiometric",,oocytes,IC50,575 µM
Cn1ncc2c(Cl)c(C(=O)NCc3ccccc3)cnc21,"60 kDa heat shock protein, mitochondrial","ATPase activity, inhibitor",,,IC50,> 250 µM
COC(=O)Nc1nc2ccc(C(=O)c3ccccc3)cc2[nH]1,"Tyrosine-protein kinase ABL1 (ABL1, Homo sapiens, UniProt P00519)","enzyme activity, inhibitor, mobility shift",,,IC50,1.78 µM
O=C1CC[C@H](N2Cc3cc(N4CCN(CC5CCN(c6ccc([C@@H]7c8ccc(O)cc8CC[C@@H]7c7ccccc7)cc6)CC5)CC4)ccc3C2=O)C(=O)N1,"Androgen receptor (AR, Homo sapiens, UniProt P10275)","ligand displacement, radioligand",,,IC50,0.1 µM
CC(C)(C)OC(=O)N1CCN(Cc2ccn(Cc3ccc(Cl)cc3)c(=O)c2O)CC1,"Lysine-specific demethylase 3B (KDM3B, Homo sapiens, UniProt Q7LBC6)","enzyme activity, inhibitor, AlphaScreen",,,IC50,4.79 µM
Cc1nn(C)c2ncc(C(=O)NCC3CC(Br)=NO3)c(Cl)c12 (stereo not drawn),"60 kDa heat shock protein, mitochondrial","ATPase activity, inhibitor",,,IC50,> 250 µM
CNC(=O)c1ccc(Nc2ncc(C(F)(F)F)c(NCc3nccnc3N(C)S(C)(=O)=O)n2)cc1,"cGMP-dependent 3',5'-cyclic phosphodiesterase (PDE2A, Homo sapiens, UniProt O00408)","enzyme activity, inhibitor",,,IC50,3.8 µM
Cn1cncc1[C@@](N)(c1ccc(Cl)cc1)c1ccc2c(c1)c(-c1cccc(Cl)c1)cc(=O)n2C,CYP2C19,"enzyme activity, inhibitor","human, liver microsomes",,Ki,0.75 µM
